# Redox H2O2 prof – compounds producing H2O2 with reducing agent – biochemical, NIH compound library profiling, artefact control for MLSCN library redox annotation, primary screen | DTT-dependent redox cycling H2O2, phenol red/HRP absorbance; 100% = 100 µM peroxide control, 0% = buffer | activation, % at 10 µM | actives 0.03% (n = 200,000);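 active = activation of at least 50% relative to the plate's high and low controls in the primary single-dose screen; inactive = activation below 50%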;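 note: compound incubated with DTT at 0.8 mM final as the reducing agent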
# PMI activator – phosphomannose isomerase (human) activation; activation factor at 20 µM; AID 1214; P34949; actives 0.005% (n = 190,000); purified human PMI, coupled resazurin fluorescence, 20 min; hits give high values; 1 = vehicle control, 0 substrate-free wells;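 active = activation factor of 2 or more at 20 µM, relative to plate controls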
# Target sequence (P34949 whole entry, looked up): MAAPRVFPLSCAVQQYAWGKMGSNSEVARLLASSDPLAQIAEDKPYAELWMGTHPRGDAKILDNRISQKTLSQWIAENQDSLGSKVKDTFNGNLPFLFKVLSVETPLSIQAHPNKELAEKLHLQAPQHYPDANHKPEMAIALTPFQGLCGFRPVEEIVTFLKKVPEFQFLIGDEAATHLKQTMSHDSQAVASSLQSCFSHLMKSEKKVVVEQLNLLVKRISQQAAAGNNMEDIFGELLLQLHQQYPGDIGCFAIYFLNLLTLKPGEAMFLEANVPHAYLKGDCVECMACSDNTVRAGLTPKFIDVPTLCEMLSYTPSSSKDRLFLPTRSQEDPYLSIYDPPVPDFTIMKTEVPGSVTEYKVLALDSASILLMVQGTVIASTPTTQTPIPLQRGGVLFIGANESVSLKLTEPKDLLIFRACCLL
# PMI act hi M6P – increases human PMI activity with near-saturating mannose 6-phosphate | coupled PMI enzyme assay, resazurin fluorescence, 20 min; hits give high values; 1 = untreated enzyme, 0 = substrate-free blank | activation factor at 20 µM | actives 0.34% (n = 190,000) | AID 1216;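 active = activation factor of 2 or more at 20 µM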
#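 Material: human phosphomannose isomerase with PGI, G6PDH, diaphorase coupling enzymes; amount: PMI at 15 ng/mL final; also added: Mannose-6-phosphate 1.0 mM (near-saturating) plus 0.22 mM NADP+; incubation: enzyme reaction with compound 20 min at room temperature; signal: resorufin fluorescence (Ex 544/Em 590 nm) from resazurin via diaphorase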
# G6PDH CS – L. mesenteroides G6PDH inhibition counter-screen | actives 0.12% (n = 200,000) | inhibition, % at 5 µM | Purified L. mesenteroides G6PDH, diaphorase/resazurin coupled fluorescence, 45 min; in the data active = inhibition above about 50%
# Tb hexokinase – T. brucei hexokinase 1 inhibition | recombinant TbHK1, G6PDH-coupled NADH A340 | actives 0.11% (n = 220,000) | inhibition, % at 10 µM;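 active = inhibition of 50% or more in the single-dose primary screen; inactive = inhibition below 50%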
# p97 inhibitor – human p97 ATPase inhibition; inhibition, % at 8 µM; AID 1481; recombinant p97 ATPase, Kinase-Glo ATP luminescence, 3 h; actives 0.42% (n = 220,000); in the data active = inhibition above about 15%;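 note: 0% = DMSO vehicle and 100% = wells lacking enzyme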
# p97 confirm – human p97 ATPase inhibition, confirmation; shares compounds with p97 inhibitor; actives 44% (n = 760); inhibition, % at 8 µM; recombinant p97 ATPase, Kinase-Glo ATP luminescence;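 active = percent inhibition of p97 ATPase above a set limit, the primary screen's mean plus 3 SD, cut at about 15% in these data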;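 note: 0% = DMSO wells and 100% = wells lacking p97 protein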
# The depositor's hits bear a star; . = no result given. Hits are enriched below; roughly 0.91% of the tested compounds scored in any of these assays.
SMILES,Redox H2O2 prof,PMI activator,PMI act hi M6P,G6PDH CS,Tb hexokinase,p97 inhibitor,p97 confirm
CCCCC(=O)NC(=S)Nc1cc(C(=O)O)ccc1OC,0,1,1,8,4,18*,10
CC/C(=C\C(=O)c1ccncc1)Nc1ccc(O)cc1,6,1.1,1,11,-37,21*,8
CCC(CC)c1nn2c(N)c(/C=C3\C(C)=Nc4ccccc43)c(=O)nc2s1,.,.,.,.,-6,24*,25*
COC(=O)c1c(N2C(=O)Nc3ccccc3N2O)sc2c1CCCC2,0,1,1.1,-3,-11,9,.
COc1ccc(N(C)C(=O)Nc2ccc3nsnc3c2)cc1,-2,0.4,0.3,22,-4,32*,8
S=C(Nc1ccc2nsnc2c1)NC1CCCCC1,-1,1.1,1.1,56*,24,15*,6
COC(=O)c1ccccc1NC(=S)N(Cc1ccc2c(c1)OCO2)Cc1cc2cc(OC)ccc2[nH]c1=O,0,0.7,0.8,9,-11,2,.
CCc1nnc(NC(=O)C2CCCCC2)s1,2,0.8,1,-8,2,-3,.
CC(C)N(C(=O)Nc1ccc2nsnc2c1)C(C)C,0,0.4,0.4,52*,-10,42*,17*
Cc1ccc(NC(=O)C(=O)NN=C2CCCC2)cc1C,-1,1.1,1.1,13,-3,4,.
O=C(NNC(=O)c1cc(O)c(O)c(O)c1)NC1CCCCC1,-4,0.5,0.9,15,5,4,.
Cn1c(SCc2ccc(C#N)cc2)nnc1-c1ccccc1,2,1.1,0.9,20,4,6,.
CCOC(=O)C1CCCN(S(=O)(=O)c2cn(C)c(=O)n(C)c2=O)C1 (stereo not given),0,0.9,1,-2,3,17*,3
Cn1c(SCC(=O)N2CCCc3ccccc32)nnc1-c1c[nH]c2ccccc12,3,1,1,-22,3,16*,6
Cc1[nH][nH]c(=O)c1C(c1ccc(-c2cccc(C(=O)O)c2)o1)c1c(C)[nH][nH]c1=O,-1,1,0.6,24,-4,19*,12
COc1ccc2c(c1)Cc1sc(NC(=O)c3ccccc3)nc1-2,1,1,1.1,22,-5,18*,2
Nc1c(-c2ccccc2)c(CSc2nc3ccccc3[nH]2)nn1-c1cccc(C(=O)O)c1,0,0.9,0.9,11,7,16*,7
O=C(CNC(=O)c1cccc(F)c1)N/N=C/c1ccc(O)c([N+](=O)[O-])c1,0,1.1,1.1,-12,-16,-3,.
CC(C)c1nnc(NC(=O)C2CCCCC2)s1,0,1.1,1,9,0,16*,2
O=C(O)/C=C/C(=O)Nc1ccc2nccnc2c1,-2,0.9,0.4,3,-17,-3,.
Cc1ccc(CCN2CC(C(=O)NCCCN3CCCCCC3)CC2=O)cc1 (stereo not given),0,0.9,1,2,-25,21*,5
Cc1ccsc1C=Nc1ccc(O)cc1,1,0.6,0.5,34,3,25*,3
COc1ccc(/C=N\NC(=O)c2cc(O)c(O)c(O)c2)cc1CN1CCN(c2ccc(F)cc2)CC1,1,0.4,0.5,-20,-13,17*,26*
CC(C)Cc1nn2c(N)c(/C=C3\C=Nc4ccccc43)c(=O)nc2s1,-1,1,1,4,-9,16*,12
CCNC1=C(Cl)C(=O)c2ccccc2C1=O,0,0.9,0.8,37,-7,1,.
SMILES,Redox H2O2 prof,PMI activator,PMI act hi M6P,G6PDH CS,Tb hexokinase,p97 inhibitor,p97 confirm
CC(C)(C)C(=O)NC(=S)Nc1ccccn1,0,0.9,1,1,5,-1,.
O=C(NNc1cc(N2CCOCC2)nc(N2CCOCC2)n1)c1ccc([N+](=O)[O-])cc1,-1,0.6,0.4,44,-6,22*,7
CCOC(=O)c1c(-c2ccccc2)csc1N1C(=O)Nc2ccccc2N1O,0,1.3,1.2,11,-4,18*,21*
COc1cc(/C=N/NC(=O)c2cccnc2)ccc1OS(=O)(=O)c1cc(C)ccc1C,0,0.9,0.9,-3,28,-5,.
O=c1c2c3nc4ccccc4nc3n(Cc3ccccc3)c2ncn1Cc1ccco1,2,0.9,1,8,-11,16*,34*
O=C(O)CCCN=C1CCCc2ccccc2N1,-1,1,1,1,21,4,.
Cn1cccc1CC(=O)N/N=C/c1ccco1,.,.,.,.,-12,17*,12
CCOC(=O)c1c(CC(C)C)csc1NC(=O)c1ccccc1C(=O)O,.,.,.,.,-12,18*,22*
N#Cc1c(-c2ccco2)c2c([nH]c1=S)CCCC2,.,1.3,1.8,-31,.,.,.
C=CCn1c(NC(=O)c2ccccc2Cl)c(C#N)c2nc3ccccc3nc21,0,0.8,0.5,46,0,43*,28*
O=C(Nc1ccc2nc(-c3ccco3)c(-c3ccco3)nc2c1)NC1CC1,0,1.3,1,22,-1,31*,24*
CCN(CC)S(=O)(=O)c1cc(NC(=O)C(CC(C)C)NC(N)=O)ccc1C (stereo not given),-2,0.9,0.9,17,3,0,.
Cc1cc(=O)[nH]c(N/N=C/c2ccccn2)n1,0,1,1.2,10,-8,-7,.
O=c1[nH]c(/C(Cl)=C/c2c(F)cccc2Cl)nc2cc(Cl)ccc12,0,0.9,1,23,13,28*,35*
O=C(CNC(=O)c1ccc(F)cc1)N/N=C/c1ccc(O)c([N+](=O)[O-])c1,0,1,1.1,-15,-26,22*,5
CCn1c(SCC(=O)N2CCCc3ccccc32)nnc1-c1c[nH]c2ccccc12,1,0.9,0.9,2,2,2,.
Cc1ccc(C)c(SCC(=O)OC/C(O)=C(\C#N)c2nc3ccccc3[nH]2)c1,0,1,0.8,4,-3,18*,40*
N/C(=N\NC(=O)c1cccc(F)c1)c1cc2ccccc2oc1=O,.,.,.,.,-7,16*,8
Nc1cc(=O)[nH]n1C1CCCC1,-2,1.2,1,6,2,4,.
C/C(=N\NC(=O)c1ccc(F)cc1)c1ccc(N2CCOCC2)cc1,-1,1,1,-2,-30,2,.
O=[N+]([O-])c1ccccc1N/N=C\c1ccccc1Cl,1,0.9,0.8,-12,-5,-9,.
